Assay [1] addresses T1, Muscarinic acetylcholine receptor M2 (Sus scrofa) (UniProt P06199).
T1 sequence (whole entry): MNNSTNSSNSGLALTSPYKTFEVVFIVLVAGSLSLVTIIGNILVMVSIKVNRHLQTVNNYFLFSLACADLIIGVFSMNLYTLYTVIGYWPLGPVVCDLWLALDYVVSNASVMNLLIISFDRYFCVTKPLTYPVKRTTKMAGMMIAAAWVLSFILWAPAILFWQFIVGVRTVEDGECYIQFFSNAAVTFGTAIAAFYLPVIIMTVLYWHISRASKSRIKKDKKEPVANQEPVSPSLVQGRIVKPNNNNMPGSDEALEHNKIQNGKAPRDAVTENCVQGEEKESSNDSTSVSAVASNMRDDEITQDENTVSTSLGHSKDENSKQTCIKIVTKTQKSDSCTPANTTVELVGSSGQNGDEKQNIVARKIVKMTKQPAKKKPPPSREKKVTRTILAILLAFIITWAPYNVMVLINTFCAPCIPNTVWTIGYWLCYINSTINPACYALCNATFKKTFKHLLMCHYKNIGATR
As to the kind of experiment: Cooperativity factor pAlpha at porcine heart ventricle muscarinic acetylcholine receptor M2. Summed up:
(§1)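 Pig heart ventricle homogenates in 2.7 mM MgHPO4, 45 mM Tris-HCl, pH 7.3, 37 °C; [3H]NMS 0.20 nM with increasing test compound concentrations; incubation 180–530 min, calculated to reach equilibrium. Nonspecific binding with 1 μM atropine; bound label separated by rapid vacuum filtration onto glass filters and counted by liquid scintillation. Affinities for free and NMS-occupied receptor derived from binding curves.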

In assay [2] the target is T1, Muscarinic acetylcholine receptor M2 (Sus scrofa). As to the kind of experiment: Binding affinity for [3H]NMS-occupied muscarinic acetylcholine receptor M2 from porcine heart ventricle. The procedure, abridged: as §1
Assay [3] shares this target. Put plainly: Tested for binding of [3H]N-methylscopolamine ([3H]NMS) at porcine heart ventricle muscarinic acetylcholine receptor M2 expressed as -logKa. Summed up: as §1
Assay [4] addresses T2, Muscarinic acetylcholine receptor M2 (Sus scrofa, UniProt P06199).
T2 sequence (P06199 whole entry): T1 sequence (whole entry)
As to the kind of experiment: Effective concentration required to inhibit dissociation of [3H]NMS from porcine heart ventricles muscarinic acetylcholine receptor M2. Summed up:
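[3H]NMS dissociation in pig heart ventricle homogenates, Mg/Tris buffer pH 7.3, 37 °C. Membranes equilibrated 30 min with 0.2 nM [3H]NMS, then 1 μM atropine added alone or with various test compound concentrations. Either complete time courses over 120 min or two-point measurement (0 and 10 min); monoexponential apparent k-1 by nonlinear regression; filtration and scintillation counting.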

Results on 26 molecules are retold here after ChEMBL document CHEMBL1145782, “Systematic development of high affinity bis(ammonio)alkane-type allosteric enhancers of muscarinic ligand binding” (J Med Chem, 2003).

Turning to `CC(C)(CN1C(=O)c2ccccc2C1=O)C[N+](C)(C)CCCCCC[N+](C)(C)CC(C)(C)CN1C(=O)c2cccc3cccc(c23)C1=O`, in assay [1], the pAlpha was found to be 0.56. For the same molecule, in assay [2], the p alphaKa was 7.97. In assay [3], this molecule had a -logKa of 7.41. Besides, the EC50 (in general, the concentration giving half of the maximal effect) in assay [4] was 18.6 nM.
The matching figures for `C[N+](C)(CCCCCC[N+](C)(C)CCCN1C(=O)C2C3c4ccccc4C(c4ccccc43)C2C1=O)CCCN1C(=O)c2ccccc2C1=O` (centres undefined): -1.21, 6.56, 7.78 and 204 nM.
The matching figures for `Cc1ccc2c(c1)C(=O)N(CC(C)(C)C[N+](C)(C)CCCCCC[N+](C)(C)CCCN1C(=O)c3cccc4cccc(c34)C1=O)C2=O`: -0.04, 7.44, 7.48 and 36.3 nM.
Take `Cc1ccc2c(c1)C(=O)N(CCC[N+](C)(C)CCCCCC[N+](C)(C)CCCN1C(=O)c3ccc(C)cc3C1=O)C2=O`: the pAlpha in assay [1] is -0.33. In addition, the p alphaKa in assay [2] was 6.75. Moreover, in assay [3], the -logKa came to 7.08. In assay [4], the EC50 was 170 nM.
For `CC(C)(CN1C(=O)c2ccccc2C1=O)C[N+](C)(C)CCCCCC[N+](C)(C)CC(C)(C)CN1C(=O)c2ccccc2C1=O`, the pAlpha in assay [1] is -0.21. In assay [2], this molecule yielded a p alphaKa of 6.87. The molecule further gave a -logKa in assay [3] of 7.08. This molecule had an EC50 in assay [4] of 178 nM.
As to `C[N+](C)(CCCCCC[N+](C)(C)CCCN1C(=O)c2cc(F)c(F)cc2C1=O)CCCN1C(=O)c2cc(F)c(F)cc2C1=O`, the pAlpha in assay [1] is -0.39. The p alphaKa in assay [2] was found to be 6.08. Also, the -logKa in assay [3] was found to be 6.47. The molecule further had an EC50 in assay [4] of 741 nM.
The molecule `Cc1ccc2c(c1)C(=O)N(CCC[N+](C)(C)CCCCCC[N+](C)(C)CC(C)(C)CN1C(=O)c3ccc(C)cc3C1=O)C2=O` gave a pAlpha in assay [1] of 0.03. This molecule also gave a p alphaKa in assay [2] of 7.44. In assay [3], this molecule gave a -logKa of 7.41. Also, the response in assay [4] was half-maximal at 36.3 nM (EC50).
For the molecule `Cc1ccc2c(c1)C(=O)N(CCC[N+](C)(C)CCCCCC[N+](C)(C)CC(C)(C)CN1C(=O)c3ccccc3C1=O)C2=O`, in assay [1], the pAlpha is -0.13. Moreover, the p alphaKa in assay [2] was found to be 7.07. This molecule registered a -logKa in assay [3] of 7.2. In assay [4], this molecule gave an EC50 of 70.8 nM.
As for `C[N+](C)(CCCCCC[N+](C)(C)CCCN1C(=O)c2ccc(C(F)(F)F)cc2C1=O)CCCN1C(=O)c2ccccc2C1=O`, the pAlpha in assay [1] is -0.21. In assay [2], this molecule registered a p alphaKa of 6.12. The molecule further came in with a -logKa in assay [3] of 6.32. The same molecule had a concentration giving a half-maximal response (EC50) in assay [4] of 501 nM.
For `CC(C)(CN1C(=O)c2ccccc2C1=O)C[N+](C)(C)CCCCCC[N+](C)(C)CCCN1C(=O)c2ccccc2C1=O`, the pAlpha in assay [1] was -0.04. This molecule returned a p alphaKa in assay [2] of 6.86. The same molecule showed a -logKa in assay [3] of 6.9. The molecule also had an EC50 in assay [4] of 135 nM.
For the molecule `C[N+](C)(CCCCCC[N+](C)(C)CCCN1C(=O)c2cc3ccccc3cc2C1=O)CCCN1C(=O)c2ccccc2C1=O`, the pAlpha in assay [1] was -0.47. The same molecule came in with a p alphaKa in assay [2] of 6.8. In addition, the -logKa in assay [3] was found to be 7.27. For the same molecule, in assay [4], the half-maximal effective concentration (EC50) is 145 nM.
Molecule `CC(C)(CN1C(=O)c2cccc3cccc(c23)C1=O)C[N+](C)(C)CCCCCC[N+](C)(C)CCCN1C(=O)c2cccc3cccc(c23)C1=O` had a pAlpha in assay [1] of 0.17. The molecule further came in with a p alphaKa in assay [2] of 8.24. Also, the -logKa in assay [3] turned out to be 8.07. In addition, the EC50 in assay [4] was 7.76 nM.
For `C[N+](C)(CCCCCC[N+](C)(C)CCCN1C(=O)C2C3c4ccccc4C(c4ccccc43)C2C1=O)CCCN1C(=O)C2C3c4ccccc4C(c4ccccc43)C2C1=O` (centres undefined), the pAlpha in assay [1] is -1.38. Besides, in assay [2], the p alphaKa was 6.74. This molecule yielded a -logKa in assay [3] of 8.12. In assay [4], this molecule had an EC50 of 398 nM.
For the molecule `Cc1ccc2c(c1)C(=O)N(CC(C)(C)C[N+](C)(C)CCCCCC[N+](C)(C)CCCN1C(=O)c3ccccc3C1=O)C2=O`, in assay [1], the pAlpha is 0.19. This molecule came in with a p alphaKa in assay [2] of 7.45. The molecule also came in with a -logKa in assay [3] of 7.26. The same molecule gave an EC50 in assay [4] of 55 nM.
The matching figures for `C[N+](C)(CCCCCC[N+](C)(C)CCCN1C(=O)c2cc(Cl)c(Cl)cc2C1=O)CCCN1C(=O)c2ccccc2C1=O`: -0.17, 6.9, 7.08 and 115 nM.
For `CC(C)(CN1C(=O)c2cccc3cccc(c23)C1=O)C[N+](C)(C)CCCCCC[N+](C)(C)CC(C)(C)CN1C(=O)c2cccc3cccc(c23)C1=O` the same measures were 0.53, 8.04, 7.51 and 8.51 nM.
For `C[N+](C)(CCCCCC[N+](C)(C)CCCN1C(=O)c2cccc3cccc(c23)C1=O)CCCN1C(=O)c2cccc3cccc(c23)C1=O` the same measures were -0.28, 7.83, 8.11 and 13.8 nM.
In assay [1], `CC(C)(CN1C(=O)c2cccc3cccc(c23)C1=O)C[N+](C)(C)CCCCCC[N+](C)(C)CCCN1C(=O)c2ccccc2C1=O` [NAPHMETHONIUM] displayed a pAlpha of 0.37. Besides, in assay [2], the p alphaKa stood at 8.66. For the same molecule, the -logKa in assay [3] turned out to be 8.29. This molecule gave an EC50 in assay [4] of 4.37 nM.
The matching figures for `CC(C)(CN1C(=O)c2ccccc2C1=O)C[N+](C)(C)CCCCCC[N+](C)(C)CCCN1C(=O)c2cccc3cccc(c23)C1=O`: -0.005, 7.28, 7.28 and 52.5 nM.
As to `C[N+](C)(CCCCCC[N+](C)(C)CCCN1C(=O)c2cc3ccccc3cc2C1=O)CCCN1C(=O)c2cc3ccccc3cc2C1=O`, the pAlpha in assay [1] was -0.85. In assay [2], this molecule came in with a p alphaKa of 6.77. The same molecule yielded a -logKa in assay [3] of 7.62. Also, the EC50 in assay [4] was 204 nM.
For `C[N+](C)(CCCCCC[N+](C)(C)CCCN1C(=O)c2ccccc2C1=O)CCCN1C(=O)c2ccccc2C1=O` the same measures were -0.47, 5.73, 6.19 and 1350 nM.
Regarding `CC(C)(C)c1ccc2c(c1)C(=O)N(CCC[N+](C)(C)CCCCCC[N+](C)(C)CCCN1C(=O)c3ccccc3C1=O)C2=O`, the pAlpha in assay [1] is -0.81. For the same molecule, the p alphaKa in assay [2] worked out at 6.43. In assay [3], this molecule yielded a -logKa of 7.25. In addition, in assay [4], a half-maximal effect (EC50) was put at 309 nM.
With `CC(C)(C)c1ccc2c(c1)C(=O)N(CCC[N+](C)(C)CCCCCC[N+](C)(C)CCCN1C(=O)c3ccc(C(C)(C)C)cc3C1=O)C2=O`, in assay [1], the pAlpha is -0.89. For the same molecule, in assay [2], the p alphaKa amounted to 6.49. In addition, the -logKa in assay [3] is 7.38. The molecule also had an EC50 in assay [4] of 302 nM.
For `Cc1ccc2c(c1)C(=O)N(CCC[N+](C)(C)CCCCCC[N+](C)(C)CCCN1C(=O)c3cccc4cccc(c34)C1=O)C2=O` the same measures were -0.22, 7.79, 8.01 and 25.1 nM.
Regarding `C[N+](C)(CCCCCC[N+](C)(C)CCCN1C(=O)c2cc(Cl)c(Cl)cc2C1=O)CCCN1C(=O)c2cc(Cl)c(Cl)cc2C1=O`, in assay [1], the pAlpha is -0.29. Besides, the p alphaKa in assay [2] was determined as 6.57. The -logKa in assay [3] was found to be 6.83. The molecule further showed an EC50 in assay [4] of 229 nM.
The matching figures for `C[N+](C)(CCCCCC[N+](C)(C)CCCN1C(=O)c2nccnc2C1=O)CCCN1C(=O)c2ccccc2C1=O`: -0.59, 5.66, 6.25 and 1620 nM.
